For 8 compounds, MIC and Activity results are on record in ChEMBL document CHEMBL4052597, “Symmetrically Substituted Xanthone Amphiphiles Combat Gram-Positive Bacterial Resistance with Enhanced Membrane Selectivity” (J Med Chem, 2017).

The term MIC denotes the smallest concentration in the dilution series that meets the test's criterion for growth inhibition.

≈ marks a conversion by molar mass, not a printed value. Calls of active or inactive are those of the source. Peptide text beside a SMILES is read from it.

For test [1], the system named is Staphylococcus aureus. Briefly: Antibacterial activity against Staphylococcus aureus DM 4001R after 24 hrs by two fold dilution assay. Format: functional. An outline of the steps: (§1)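 CLSI broth macrodilution in cation-adjusted Mueller-Hinton broth. Compounds were dissolved in DMF and diluted in PBS to a 1000 µg/mL stock, then serially 2-fold diluted in CA-MHB. The inoculum came from colonies on 18-20 h TSA plates (direct colony suspension), adjusted to ~5×10^5 CFU/mL. Incubation was 24 h at 35 °C. MIC is the lowest concentration with no visible growth versus control. Biological replicates.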

For test [2], the system named is Staphylococcus aureus. Description: Antibacterial activity against methicillin-resistant Staphylococcus aureus DM 21455 after 24 hrs by two fold dilution assay. The test is classed as functional. The note with it: DM 21455, 24 h. An outline of the steps: as §1
A further test deals with Bacillus cereus. Description: Antibacterial activity against Bacillus cereus ATCC 11778 after 24 hrs by two fold dilution assay. The test is classed as functional. The note with it: ATCC 11778, 24 h. The essentials:
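Broth macro-dilution per CLSI in cation-adjusted Mueller-Hinton broth; compounds dissolved in DMF, diluted in PBS to 1000 µg/mL stock, then serial 2-fold dilutions in CA-MHB in tubes. Inoculum from 18-20 h TSA colonies (direct colony suspension), adjusted to about 5× 10^5 CFU/mL. MIC read after 24 h at 35 °C as lowest concentration with no visible growth; biological replicates.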

For test [3], the system named is Staphylococcus aureus. Description: Antibacterial activity against methicillin-resistant Staphylococcus aureus DM 9808R after 24 hrs by two fold dilution assay. The test is classed as functional. The essentials:
as §1

In test [4] the test system is Staphylococcus aureus. Description: Antibacterial activity against Staphylococcus aureus ATCC 29213 infected in C57BL6 mouse cornea assessed as decrease in number of viable bacteria at 0.5% administered topically at 2 hrs interval for 4 times starting on day 1 post infection measured post last dose relative to control. The test is classed as functional.
For test [5], the system named is Staphylococcus aureus. Briefly: Disruption of membrane in Staphylococcus aureus isolate DM4001R assessed as increase in ATP leakage at 4 times MIC after 1 hr by ATP bioluminescent assay relative to control. Format: functional. An outline of the steps:
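S. aureus DM4001 grown to exponential phase, washed three times in 20 mM PBS (pH 7), resuspended to OD600 0.2. Compound added, suspensions held 1 hour at 37 °C, then centrifuged. Supernatant mixed with luciferase/luciferin enzyme mix; extracellular ATP quantified by luminescence. Replicated.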

The test system of test [6] is Staphylococcus aureus. Description: Disruption of cytoplasmic membrane in Staphylococcus aureus isolate DM4001R at 2 times MIC after 3000 secs by SYTOX green dye based fluorescence assay. Format: functional. An outline of the steps: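 Clinical S. aureus isolate DM4001R incubated with SYTOX Green plus compound; membrane permeabilization read as increased fluorescence intensity. Measurements replicated.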

Test [7] has as its system Lipid bilayer. Description: Induction of membrane damage in DOPE/DOPG large unilamellar vesicles assessed as calcein leakage at compound to lipid ratio of 1:16 after 1 hr by fluorescence assay relative to control. An outline of the steps: (§2)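 100 nm calcein-loaded LUVs made by film hydration; lipid content set by total phosphorus assay. DOPC/cholesterol (3:1, w/w) mimics mammalian and DOPE/DOPG (3:1, w/w) bacterial membranes. Compound in DMF added at lipid-to-compound ratio 16 (6.25 µM compound), final DMF limited to 0.5%. Fluorescence monitored at ex 490/em 520 nm for 1 hour; replicated.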

For test [8], the system named is Lipid bilayer. Briefly: Induction of membrane damage in DOPC/cholesterol large unilamellar vesicles assessed as calcein leakage at compound to lipid ratio of 1:16 after 1 hr by fluorescence assay relative to control. An outline of the steps: as §2
The test system of test [9] is Staphylococcus aureus. Briefly: Antibacterial activity against Staphylococcus aureus ATCC 700699 infected in C57BL6 mouse cornea assessed as decrease in number of viable bacteria at 0.5% administered topically at 2 hrs interval for 4 times starting on day 1 post infection measured post last dose relative to control. Format: functional, Mu50.

With `CC(C)=CCOc1cc(OCC(=O)N[C@@H](CCCNC(=N)N)C(N)=O)c2c(=O)c3c(OCC(=O)N[C@@H](CCCNC(=N)N)C(N)=O)cc(OCC=C(C)C)cc3oc2c1`, the MIC in the test on Staphylococcus aureus [1] turned out to be 12.5 µg/mL (≈ 15.2 µM); against Staphylococcus aureus [2], 6.25 µg/mL (≈ 7.59 µM); against Bacillus cereus, 12.5 µg/mL (≈ 15.2 µM); against Staphylococcus aureus [3], 6.25 µg/mL (≈ 7.59 µM).

For `CC(C)=CCOc1cc(O)c2c(=O)c3c(O)cc(OCC=C(C)C)cc3oc2c1`, the MIC against Staphylococcus aureus [1], in the test with Staphylococcus aureus [2], in the test with Bacillus cereus and against Staphylococcus aureus [3] was greater than 50 µg/mL in each case.

For `C[C@H]1COc2c(N3CCN(C)CC3)c(F)cc3c(=O)c(C(=O)O)cn1c23.C[C@H]1COc2c(N3CCN(C)CC3)c(F)cc3c(=O)c(C(=O)O)cn1c23.O` [LEVOFLOXACIN], the Activity in the test on Staphylococcus aureus [4] was determined as 99.2%.

Take `CCCCN(CCCC)CCCNC(=O)COc1cc(OCC=C(C)C)cc2oc3cc(OCC=C(C)C)cc(OCC(=O)NCCCN(CCCC)CCCC)c3c(=O)c12`: the MIC in the test with Staphylococcus aureus [1] was determined as 3.13 µg/mL (≈ 3.69 µM); against Staphylococcus aureus [2] it was 3.13 µg/mL (≈ 3.69 µM); in the test with Bacillus cereus it was 6.25 µg/mL (≈ 7.36 µM); against Staphylococcus aureus [3], 3.13 µg/mL (≈ 3.69 µM).

For the compound `COC(=O)[C@H](CCCNC(=N)N)NC(=O)COc1cc(OC/C=C(\C)CCC=C(C)C)cc2oc3cc(OC/C=C(\C)CCC=C(C)C)cc(OCC(=O)N[C@@H](CCCNC(=N)N)C(=O)OC)c3c(=O)c12`, the MIC was 25 µg/mL (≈ 25.3 µM) against Staphylococcus aureus [1], greater than 50 µg/mL in the test on Staphylococcus aureus [2], greater than 50 µg/mL against Bacillus cereus and 50 µg/mL (≈ 50.5 µM) with Staphylococcus aureus [3].

With `COC(=O)[C@H](CCCCN)NC(=O)COc1cc(OCC=C(C)C)cc2oc3cc(OCC=C(C)C)cc(OCC(=O)N[C@@H](CCCCN)C(=O)OC)c3c(=O)c12`, the MIC was 12.5 µg/mL (≈ 15.7 µM) in the test on Staphylococcus aureus [1], 6.25 µg/mL (≈ 7.84 µM) against Staphylococcus aureus [2], 6.25 µg/mL (≈ 7.84 µM) in the test with Bacillus cereus and 12.5 µg/mL (≈ 15.7 µM) in the test on Staphylococcus aureus [3]. In addition, the Activity with Staphylococcus aureus [5] is 106.7%; in the test with Lipid bilayer [7] it was 48.2%; in the test with Lipid bilayer [8] it was less than 20%. Also, the result with Staphylococcus aureus [6] was Active.

With `CC[C@H](C)[C@H](NC(=O)CN)C(=O)NCC(=O)N[C@@H](CCCCN)C(=O)N[C@@H](Cc1ccccc1)C(=O)N[C@@H](CC(C)C)C(=O)N[C@@H](CCCCN)C(=O)N[C@@H](CCCCN)C(=O)N[C@@H](C)C(=O)N[C@@H](CCCCN)C(=O)N[C@@H](CCCCN)C(=O)N[C@@H](Cc1ccccc1)C(=O)NCC(=O)N[C@@H](CCCCN)C(=O)N[C@@H](C)C(=O)N[C@@H](Cc1ccccc1)C(=O)N[C@H](C(=O)N[C@@H](CCCCN)C(=O)N[C@H](C(=O)N[C@@H](CC(C)C)C(=O)N[C@@H](CCCCN)C(=O)N[C@@H](CCCCN)C(=O)O)[C@@H](C)CC)C(C)C` (H-GIGKFLKKAKKFGKAFVKILKK-OH), the MIC came to 12.5 µg/mL (≈ 5.04 µM) in the test on Staphylococcus aureus [1], 12.5 µg/mL (≈ 5.04 µM) against Staphylococcus aureus [2], 12.5 µg/mL (≈ 5.04 µM) in the test on Bacillus cereus and 25 µg/mL (≈ 10.1 µM) in the test with Staphylococcus aureus [3]. The Activity with Staphylococcus aureus [9] was determined as 93.3%.

For the compound `CCCOc1cc(OCC(=O)N[C@@H](CCCNC(=N)N)C(=O)OC)c2c(=O)c3c(OCC(=O)N[C@@H](CCCNC(=N)N)C(=O)OC)cc(OCCC)cc3oc2c1`, the MIC against Staphylococcus aureus [1] worked out at 12.5 µg/mL (≈ 15.6 µM); against Staphylococcus aureus [2], 12.5 µg/mL (≈ 15.6 µM); in the test on Bacillus cereus, 25 µg/mL (≈ 31.2 µM); in the test with Staphylococcus aureus [3], 12.5 µg/mL (≈ 15.6 µM).
